Positions of bridges follow the written chain, without caps; N, C: chain ends. Non-standard residues stand in square brackets, D forms with d. Residues, ends and D or L forms follow the SMILES beside them. Nle = CCCC[C@H](N)C(=O)O
Legend:
[1] = Displacement of [3H]DALKD from bradykinin receptor in rat brain membranes at pH 6.8 after 2 hrs by liquid scintillation counting method; type: cell membranes, Membrane
[2] = Displacement of [3H]BK from bradykinin receptor in rat brain membranes at pH 6.8 after 2 hrs by liquid scintillation counting method; type: cell membranes, Membrane
Method in brief: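 Competitive binding of [3H]BK to rat brain membranes at pH 6.8. Non-specific binding was defined with 10 μM kallidin. IC50 values were obtained by nonlinear least-squares regression of data from at least two independent experiments run in duplicate, and were also reported as logarithmic values.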

[3] = Half life in rat plasma by RP-HPLC method; type: ADME, cell-free
Method in brief: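 Peptide incubated in rat plasma at 37 °C and sampled at 1, 2, 4 and 8 h. Quenched samples were analysed by RP-HPLC. Half-life was calculated as t1/2 = 0.693/b, where b is the slope of the linear fit.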

IC50 [1] [nM]	pIC50 [1]	IC50 [2] [nM]	pIC50 [2]	half-life [3] [h]	Structure (SMILES)
78	7.11	–	–	–	CCCC[C@H](NC(=O)[C@H](CCCCN)NC(=O)[C@@H]1CCCN1C(=O)[C@H](CCCCN)NC(=O)[C@@H](N)CCCC)C(=O)N[C@@H](CCCCN)C(=O)O (H-[Nle]KPK[Nle]K-OH)
–	–	302	6.52	–	CC[C@H](C)[C@@H]1NC(=O)[C@H](CCCNC(=N)N)NC(=O)[C@H](CC(C)C)NC(=O)[C@H](CCCCN)NC(=O)CC[C@@H](C(=O)N[C@@H](CCCCN)C(=O)O)NC(=O)[C@H](CCCNC(=N)N)NC1=O (KLRIREK-OH; lactam N-6)
–	–	191	6.72	5.5	CC[C@H](C)[C@@H]1NC(=O)[C@H](CCCNC(=N)N)NC(=O)[C@H](CC(C)C)NC(=O)[C@H](Cc2ccccc2)NC(=O)CC[C@@H](C(=O)N[C@@H](CCCCN)C(=O)O)NC(=O)[C@H](CCCNC(=N)N)NC1=O (FLRIREK-OH; lactam N-6)
–	–	1510	5.82	–	CC[C@H](C)[C@@H]1NC(=O)[C@H](CCCNC(=N)N)NC(=O)[C@H](CC(C)C)NC(=O)CC[C@@H](C(=O)N[C@@H](CCCCN)C(=O)O)NC(=O)[C@H](CCCNC(=N)N)NC1=O (LRIREK-OH; lactam N-5)

Reference: ChEMBL document CHEMBL3864141, “Cyclic non-opioid dynorphin A analogues for the bradykinin receptors” (Bioorg Med Chem Lett, 2016)
